We go through five compounds from PMC5531262 (Messenger (Los Angeles, Calif. : Print), 2016).

“And” between values parts separate entries of the source, which are not always exact repeats. Equal entries are not always repeated.

Holding throughout (assay type): biochemical, Lytechinus pictus
Assay [1] deals with IP3-induced Ca^2+ release (IP3Rs). As to the kind of experiment: IP3-induced Ca^2+ release in sea urchin egg homogenate. In outline:
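Lytechinus pictus egg homogenate (GluIM, pH 7.2, with ATP-regenerating system) diluted 20-fold over 3 h at 17°C to 2.5% v/v. Fluo-3 3 μM final, ex 506/em 526 nm, stirred cuvette. Test compound or DMSO preincubated 2 min, then sub-maximal IP3 chosen from a dose-response curve. Signal calibrated to [Ca2+] with 0.5 mM EGTA then 10 mM CaCl2. Sigmoidal fit; mean ± SEM, n = 4–7.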

Assay [2] relates to cADPR-induced Ca^2+ release (RyRs). As to the kind of experiment: cADPR-induced Ca^2+ release in sea urchin egg homogenate. In outline:
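Egg homogenate from Lytechinus pictus diluted 20-fold over 3 h at 17°C in GluIM with ATP regeneration; 3 μM Fluo-3 final, calibrated with EGTA/CaCl2. Test compound or DMSO preincubated 2 min before 0.3 μM cADPR (sub-maximal). For the time course, 30 μM test compound was preincubated 10–120 s. cADPR concentration-response was run after 2 min with 30 μM or DMSO. Sigmoidal fits; mean ± SEM, n = 4–9.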

Assay [3] deals with caffeine-induced Ca^2+ release (RyRs). As to the kind of experiment: caffeine-induced Ca^2+ release in sea urchin egg homogenate. Particulars: 10 mM caffeine. In short, it runs like this: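 Lytechinus pictus egg homogenate loaded with Ca2+ by 20-fold dilution over 3 h at 17°C in GluIM plus ATP-regenerating system; Fluo-3 3 μM final, stirred cuvette, ex 506/em 526 nm. Test compound preincubated 2 min, then 10 mM caffeine. Fluorescence converted to [Ca2+] using 0.5 mM EGTA and 10 mM CaCl2 for Fmin/Fmax. Sigmoidal concentration-response fit; mean ± SEM, n = 4–7.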

Consider `O=P(O)(O)O[C@@H]1[C@H](O)[C@H](O)[C@@H](OP(=O)(O)O)[C@H](OP(=O)(O)O)[C@H]1O` [IP3, inositol 1,4,5-trisphosphate], for which the “raw control ∆[Ca^2+] with IP3” value in assay [1] (sub-maximal IP3, no inhibitor) came to 94 ± 1 nM.
Take `c1ccc(CN(CCN(Cc2ccccn2)Cc2ccccn2)Cc2ccccn2)nc1` [TPEN, N,N,N’,N’- tetrakis(2-pyridylmethyl)ethylenediamine]: the “effect on cADPR-induced Ca^2+ release” value in assay [2] (preincubation 2 minutes, then 0.3 μM cADPR, magnitude and kinetics) is “inhibited cADPR-induced Ca^2+ release”.
Take `N=c1c2ncn3c2ncn1[C@@H]1O[C@H](COP(=O)(O)OP(=O)(O)OC[C@H]2O[C@@H]3[C@H](O)[C@@H]2O)[C@@H](O)[C@H]1O` [cADPR]: the “raw control response ∆[Ca^2+] with cADPR” value in assay [2] (0.3 μM cADPR, no inhibitor) is 72 ± 5 nM and 76 ± 4 nM and 72 ± 4 nM and 85 ± 3 nM and 75 ± 4 nM. Also, the EC50 in assay [2] (read-out: EC50 of cADPR for Ca^2+ release (concentration-response curve), sea urchin egg homogenate, Fig. 2b) is approximately 250 nM.
`Cn1c(=O)c2c(ncn2C)n(C)c1=O` [caffeine]: the “raw control ∆[Ca^2+] with caffeine” value in assay [3] (no inhibitor) came out at 80 ± 5 nM.
For `COc1ccccc1OCCNCC(O)COc1cccc2[nH]c3ccccc3c12` (stereo not drawn) [carvedilol], the “inhibition of IP3-induced Ca^2+ release (extent)” value in assay [1] (sub-maximal IP3, preincubation 2 minutes, Fig. 4) was 47%. The “inhibition of cADPR-induced Ca^2+ release (extent)” value in assay [2] (0.3 μM cADPR, extent of inhibition at high carvedilol concentration) is recorded as more than 80%. Besides, the “time of preincubation to maximal suppression of cADPR-induced Ca^2+ release” value in assay [2] (carvedilol 30 μM, no further inhibition at longer incubations) was not above 10 s. Also, the “inhibition of caffeine-induced Ca^2+ release (extent)” value in assay [3] (preincubation 2 minutes) is recorded as more than 80%.
